Active and inactive are the calls of the source. No cut-off for these calls is given here.
How the values were obtained:
[1] = system: Human immunodeficiency virus 1; assay: Antiviral activity against X4 HIV1 NL4.3 infected in human MT4 cells assessed as inhibition of viral replication pre-incubated for 30 mins […]; type: functional, organism-based; conditions: Human immunodeficiency virus 1, NL4.3, MT4
[2] = biological target: T1, C-X-C chemokine receptor type 4 (Homo sapiens, UniProt P61073); assay: Inhibition of anti-CXCR4 mAbs clone 12G5 binding to CXCR4 in human SUPT1 cells incubated for 30 mins by FACS
[3] = system: Human immunodeficiency virus 1; assay: Antiviral activity against X4 HIV1 NL4.3 infected in human PBMC assessed as inhibition of viral replication pre-incubated for 30 mins measured 5 days post infection by MTT assay; type: functional, organism-based; conditions: Human immunodeficiency virus 1, NL4.3
Method in brief: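 Human PBMC infected with HIV-1 NL4.3. IC₅₀ is the concentration inhibiting viral replication by 50%, averaged over two independent experiments. Cytotoxicity (CC₅₀, 50% loss of PBMC viability) evaluated in the same assay.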

[4] = biological target: T1, C-X-C chemokine receptor type 4; assay: Inhibition of anti-CXCR4 mAbs clone 173 binding to CXCR4 in human SUPT1 cells incubated for 30 mins by FACS
[5] = biological target: T2, C-C chemokine receptor type 5 (Homo sapiens, UniProt P51681); assay: Antagonist activity against CCR5 expressed in U87.CD4.CCR5 cells assessed as inhibition of CCL3L1-induced calcium signaling incubated for 10 mins by FLIPR; type: functional, cell-based
Method in brief: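 U87.CD4.CCR5 cells seeded at 2 × 10⁴/well on 0.2% gelatin the day before, loaded with 4 μM Fluo-3 AM for 45 min at 37 °C, washed, then preincubated with compounds at varied concentrations in assay buffer for 10 min at 37 °C. Stimulated with 10 ng/mL LD78β (CCL3L1); Ca²⁺ flux recorded by FLIPR.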

[6] = Cytotoxicity against human PBMC cells by MTT assay; type: cell-based
[7] = biological target: T1, C-X-C chemokine receptor type 4; assay: Inhibition of anti-CXCR4 mAbs clone 1D9 binding to CXCR4 in human SUPT1 cells incubated for 30 mins by FACS
[8] = Cytotoxicity against human MT4 cells by MTT assay; type: cell-based
[9] = biological target: T1, C-X-C chemokine receptor type 4; assay: Inhibition of CXCL-12'AF647 binding to CXCR4 in human SUPT1 cells incubated for 15 mins by FACS; type: cell-based
Method in brief: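 SupT1 cells (high CXCR4) washed, then incubated 15 min at room temperature with compounds at varied concentrations in HBSS containing 20 mM HEPES and 0.2% BSA, pH 7.4. CXCL12-AF647 added at 25 ng/mL final for 30 min at room temperature. Cells washed, fixed in 1% paraformaldehyde, and read by flow cytometry on FL4.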

[10] = biological target: T1, C-X-C chemokine receptor type 4; assay: Antagonist activity against CXCR4 expressed in U87.CD.CXCR4 cells assessed as inhibition of CXCL12-induced calcium signaling incubated for 10 mins by FLIPR; type: functional, cell-based
Method in brief: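 U87.CD4.CXCR4 cells seeded at 2 × 10⁴/well on 0.2% gelatin the day before, loaded with 4 μM Fluo-3 AM for 45 min at 37 °C, washed, then preincubated with compounds at varied concentrations in assay buffer for 10 min at 37 °C. Challenged with 25 ng/mL CXCL12; Ca²⁺ flux followed over time by FLIPR.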

[11] = biological target: T2, C-C chemokine receptor type 5; assay: Antagonist activity against CCR5 expressed in U87.CD4.CCR5 cells assessed as inhibition of CCL3L1-induced calcium signaling incubated for 10 mins by FLIPR
[12] = biological target: T2, C-C chemokine receptor type 5; assay: Agonist activity against CCR5 expressed in U87.CD4.CCR5 cells assessed as stimulation of calcium signaling incubated for 10 mins by FLIPR
[13] = biological target: T1, C-X-C chemokine receptor type 4; assay: Agonist activity against CXCR4 expressed in U87.CD.CXCR4 cells assessed as stimulation of calcium signaling incubated for 10 mins by FLIPR; type: functional, cell-based
Method in brief: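 U87.CD4 cells stably carrying CXCR4 or CCR5, trypsinized and seeded at 2 × 10⁴ cells/well on 0.2% gelatin the day before. Loaded with Fluo-3 AM (4 μM, 45 min, 37 °C), washed, then exposed to test agents alone at varied concentrations in assay buffer for 10 min at 37 °C. Cytosolic Ca²⁺ rise monitored over time by FLIPR to detect any agonist-triggered signal.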

T1 sequence (P61073 whole entry): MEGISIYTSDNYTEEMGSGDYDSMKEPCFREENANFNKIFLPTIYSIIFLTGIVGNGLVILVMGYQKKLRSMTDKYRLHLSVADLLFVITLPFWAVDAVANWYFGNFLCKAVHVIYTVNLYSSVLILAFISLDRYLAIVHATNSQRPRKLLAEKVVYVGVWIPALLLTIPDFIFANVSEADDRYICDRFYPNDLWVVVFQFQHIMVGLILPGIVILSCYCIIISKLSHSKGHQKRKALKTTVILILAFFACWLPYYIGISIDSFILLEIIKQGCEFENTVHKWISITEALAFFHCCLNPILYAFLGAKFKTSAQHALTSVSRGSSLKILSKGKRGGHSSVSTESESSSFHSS
T2 sequence (P51681 whole entry, looked up): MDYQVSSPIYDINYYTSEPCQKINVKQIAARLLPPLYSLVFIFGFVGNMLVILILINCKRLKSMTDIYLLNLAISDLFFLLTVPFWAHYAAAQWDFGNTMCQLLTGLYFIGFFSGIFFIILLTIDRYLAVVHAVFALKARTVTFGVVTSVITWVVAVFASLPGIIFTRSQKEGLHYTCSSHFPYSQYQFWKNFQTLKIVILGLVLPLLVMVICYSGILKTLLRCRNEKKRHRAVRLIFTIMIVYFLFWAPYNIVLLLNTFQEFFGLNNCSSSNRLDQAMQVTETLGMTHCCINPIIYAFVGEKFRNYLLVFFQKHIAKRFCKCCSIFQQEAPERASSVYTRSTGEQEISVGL

| SMILES | IC50 [1] | IC50 [2] | IC50 [3] | IC50 [4] | IC50 [5] | CC50 [6] | IC50 [7] | CC50 [8] | IC50 [9] | IC50 [10] | inhibition [11] | inhibition [2] | inhibition [4] | inhibition [7] | Activity [12] | Activity [13] | inhibition [10] |
| --- | --- | --- | --- | --- | --- | --- | --- | --- | --- | --- | --- | --- | --- | --- | --- | --- | --- |
| CCc1cc[n+](-c2cc[n+](Cc3cc(C[n+]4ccc(-c5cc[n+](CC)cc5)cc4)cc(C[n+]4ccc(-c5cc[n+](Cc6cc(C[n+]7ccc(-c8cc[n+](Cc9cc(C[n+]%10ccc(-c%11cc[n+](CC)cc%11)cc%10)cc(C[n+]%10ccc(-c%11cc[n+](CC)cc%11)cc%10)c9)cc8)cc7)cc(-[n+]7ccc(-c8cc[n+](-c9cc(C[n+]%10ccc(-c%11cc[n+](Cc%12cc(C[n+]%13ccc(-c%14cc[n+](CC)cc%14)cc%13)cc(C[n+]%13ccc(-c%14cc[n+](CC)cc%14)cc%13)c%12)cc%11)cc%10)cc(C[n+]%10ccc(-c%11cc[n+](Cc%12cc(C[n+]%13ccc(-c%14cc[n+](CC)cc%14)cc%13)cc(C[n+]%13ccc(-c%14cc[n+](CC)cc%14)cc%13)c%12)cc%11)cc%10)c9)cc8)cc7)c6)cc5)cc4)c3)cc2)cc1.F[P-](F)(F)(F)(F)F.F[P-](F)(F)(F)(F)F.F[P-](F)(F)(F)(F)F.F[P-](F)(F)(F)(F)F.F[P-](F)(F)(F)(F)F.F[P-](F)(F)(F)(F)F.F[P-](F)(F)(F)(F)F.F[P-](F)(F)(F)(F)F.F[P-](F)(F)(F)(F)F.F[P-](F)(F)(F)(F)F.F[P-](F)(F)(F)(F)F.F[P-](F)(F)(F)(F)F.F[P-](F)(F)(F)(F)F.F[P-](F)(F)(F)(F)F.F[P-](F)(F)(F)(F)F.F[P-](F)(F)(F)(F)F.F[P-](F)(F)(F)(F)F.F[P-](F)(F)(F)(F)F.F[P-](F)(F)(F)(F)F.F[P-](F)(F)(F)(F)F.F[P-](F)(F)(F)(F)F.F[P-](F)(F)(F)(F)F.F[P-](F)(F)(F)(F)F.F[P-](F)(F)(F)(F)F.F[P-](F)(F)(F)(F)F.F[P-](F)(F)(F)(F)F | 0.9 µg/mL | 344 nM | 0.12 µg/mL | 203 nM | 12100 nM | 100 µg/mL | 446 nM | 34 µg/mL | 285 nM | 538 nM |  |  |  |  |  |  |  |
| Cc1cn(CCC[n+]2ccc(-c3cc[n+](Cc4cc(C[n+]5ccc(-c6cc[n+](CCCn7cc(C)c(=O)[nH]c7=O)cc6)cc5)cc(C[n+]5ccc(-c6cc[n+](Cc7cc(C[n+]8ccc(-c9cc[n+](Cc%10cc(C[n+]%11ccc(-c%12cc[n+](CCCn%13cc(C)c(=O)[nH]c%13=O)cc%12)cc%11)cc(C[n+]%11ccc(-c%12cc[n+](CCCn%13cc(C)c(=O)[nH]c%13=O)cc%12)cc%11)c%10)cc9)cc8)cc(-[n+]8ccc(-c9cc[n+](-c%10cc(C[n+]%11ccc(-c%12cc[n+](Cc%13cc(C[n+]%14ccc(-c%15cc[n+](CCCn%16cc(C)c(=O)[nH]c%16=O)cc%15)cc%14)cc(C[n+]%14ccc(-c%15cc[n+](CCCn%16cc(C)c(=O)[nH]c%16=O)cc%15)cc%14)c%13)cc%12)cc%11)cc(C[n+]%11ccc(-c%12cc[n+](Cc%13cc(C[n+]%14ccc(-c%15cc[n+](CCCn%16cc(C)c(=O)[nH]c%16=O)cc%15)cc%14)cc(C[n+]%14ccc(-c%15cc[n+](CCCn%16cc(C)c(=O)[nH]c%16=O)cc%15)cc%14)c%13)cc%12)cc%11)c%10)cc9)cc8)c7)cc6)cc5)c4)cc3)cc2)c(=O)[nH]c1=O.F[P-](F)(F)(F)(F)F.F[P-](F)(F)(F)(F)F.F[P-](F)(F)(F)(F)F.F[P-](F)(F)(F)(F)F.F[P-](F)(F)(F)(F)F.F[P-](F)(F)(F)(F)F.F[P-](F)(F)(F)(F)F.F[P-](F)(F)(F)(F)F.F[P-](F)(F)(F)(F)F.F[P-](F)(F)(F)(F)F.F[P-](F)(F)(F)(F)F.F[P-](F)(F)(F)(F)F.F[P-](F)(F)(F)(F)F.F[P-](F)(F)(F)(F)F.F[P-](F)(F)(F)(F)F.F[P-](F)(F)(F)(F)F.F[P-](F)(F)(F)(F)F.F[P-](F)(F)(F)(F)F.F[P-](F)(F)(F)(F)F.F[P-](F)(F)(F)(F)F.F[P-](F)(F)(F)(F)F.F[P-](F)(F)(F)(F)F.F[P-](F)(F)(F)(F)F.F[P-](F)(F)(F)(F)F.F[P-](F)(F)(F)(F)F.F[P-](F)(F)(F)(F)F | 1.5 µg/mL | 236 nM | 0.41 µg/mL | 210 nM | 3660 nM | 20 µg/mL | 326 nM | 19 µg/mL | 207 nM | 273 nM |  |  |  |  |  |  |  |
| c1cc(CN2CCCNCCNCCCNCC2)ccc1CN1CCCNCCNCCCNCC1 [PLERIXAFOR] |  |  |  |  |  | > 10 µg/mL |  | > 10 µg/mL |  |  |  |  |  |  |  |  |  |
| CC[n+]1ccc(-c2cc[n+](Cc3cc(C[n+]4ccc(-c5cc[n+](CC)cc5)cc4)cc(C[n+]4ccc(-c5cc[n+](Cc6cc(C[n+]7ccc(-c8cc[n+](Cc9cc(C[n+]%10ccc(-c%11cc[n+](CC)cc%11)cc%10)cc(C[n+]%10ccc(-c%11cc[n+](CC)cc%11)cc%10)c9)cc8)cc7)cc(C[n+]7ccc(-c8cc[n+](Cc9cc(C[n+]%10ccc(-c%11cc[n+](CC)cc%11)cc%10)cc(C[n+]%10ccc(-c%11cc[n+](CC)cc%11)cc%10)c9)cc8)cc7)c6)cc5)cc4)c3)cc2)cc1.F[P-](F)(F)(F)(F)F.F[P-](F)(F)(F)(F)F.F[P-](F)(F)(F)(F)F.F[P-](F)(F)(F)(F)F.F[P-](F)(F)(F)(F)F.F[P-](F)(F)(F)(F)F.F[P-](F)(F)(F)(F)F.F[P-](F)(F)(F)(F)F.F[P-](F)(F)(F)(F)F.F[P-](F)(F)(F)(F)F.F[P-](F)(F)(F)(F)F.F[P-](F)(F)(F)(F)F.F[P-](F)(F)(F)(F)F.F[P-](F)(F)(F)(F)F.F[P-](F)(F)(F)(F)F.F[P-](F)(F)(F)(F)F.F[P-](F)(F)(F)(F)F.F[P-](F)(F)(F)(F)F | 0.8 µg/mL | 260 nM | 0.34 µg/mL | 378 nM | 4860 nM | 20 µg/mL | 464 nM | 11 µg/mL | 309 nM | 294 nM | Dose-dependent effect | Dose-dependent effect | Dose-dependent effect | Dose-dependent effect | inactive | inactive | Dose-dependent effect |
| Cc1cn(CCC[n+]2ccc(-c3cc[n+](Cc4cc(C[n+]5ccc(-c6cc[n+](CCCn7cc(C)c(=O)[nH]c7=O)cc6)cc5)cc(C[n+]5ccc(-c6cc[n+](Cc7cc(C[n+]8ccc(-c9cc[n+](Cc%10cc(C[n+]%11ccc(-c%12cc[n+](CCCn%13cc(C)c(=O)[nH]c%13=O)cc%12)cc%11)cc(C[n+]%11ccc(-c%12cc[n+](CCCn%13cc(C)c(=O)[nH]c%13=O)cc%12)cc%11)c%10)cc9)cc8)cc(C[n+]8ccc(-c9cc[n+](Cc%10cc(C[n+]%11ccc(-c%12cc[n+](CCCn%13cc(C)c(=O)[nH]c%13=O)cc%12)cc%11)cc(C[n+]%11ccc(-c%12cc[n+](CCCn%13cc(C)c(=O)[nH]c%13=O)cc%12)cc%11)c%10)cc9)cc8)c7)cc6)cc5)c4)cc3)cc2)c(=O)[nH]c1=O.F[P-](F)(F)(F)(F)F.F[P-](F)(F)(F)(F)F.F[P-](F)(F)(F)(F)F.F[P-](F)(F)(F)(F)F.F[P-](F)(F)(F)(F)F.F[P-](F)(F)(F)(F)F.F[P-](F)(F)(F)(F)F.F[P-](F)(F)(F)(F)F.F[P-](F)(F)(F)(F)F.F[P-](F)(F)(F)(F)F.F[P-](F)(F)(F)(F)F.F[P-](F)(F)(F)(F)F.F[P-](F)(F)(F)(F)F.F[P-](F)(F)(F)(F)F.F[P-](F)(F)(F)(F)F.F[P-](F)(F)(F)(F)F.F[P-](F)(F)(F)(F)F.F[P-](F)(F)(F)(F)F | 1.8 µg/mL | 352 nM | 0.89 µg/mL | 403 nM | 1870 nM | 20 µg/mL | 516 nM | 10 µg/mL | 231 nM | 279 nM |  |  |  |  |  |  |  |
